From ChEMBL document CHEMBL2150998, “Antibiotic and antimalarial quinones from fungus-growing ant-associated Pseudonocardia sp” (J Nat Prod, 2012)
In brackets after ≈: the same amount, converted by molar mass.

How the values were obtained:
HepG2 = assay: Cytotoxicity against human HepG2 cells after 2 days by CellTiter-Glo assay; assay type: cell-based; conditions: HepG2, 48 h
In short: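 HepG2 hepatoma cells were kept in DMEM with 10% FBS and 1% antibiotic–antimycotic (37 °C, 5% CO2). 15 000 cells/well were exposed in triplicate to compounds at 0–50 μg/mL with 1% DMSO final, 2 days at 37 °C. Viability was read by CellTiter-Glo luminescence. IC50 came from a standard inhibition dose–response fit, mean of two independent experiments.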

Plasmodium berghei = assay: Antiplasmodial activity against luciferase-expressing sporozoite of Plasmodium berghei ANKA infected in human HepG2 cells assessed as reduction of parasite load after 2 days; assay type: functional, organism-based; conditions: HepG2, 48 h
In short: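 HepG2 cells (15 000/well, 384-well) were infected with 4000 luciferase-expressing P. berghei ANKA sporozoites, taken from infected Anopheles stephensi, with compounds in triplicate. Final DMSO was 1%, compounds 0–50 μg/mL, 2 days at 37 °C. Parasite load was read by Bright-Glo luminescence. IC50 came from a standard inhibition dose–response fit, mean of two independent experiments. Atovaquone was the positive control.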

Escherichia coli = assay: Antibacterial activity against Escherichia coli K12 after 24 hrs; assay type: functional; conditions: K-12, 24 h
In short: (§1)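 Overnight cultures at 30 °C in LB (E. coli, B. subtilis) or YPD (C. albicans, S. cerevisiae) were diluted to OD600 0.01. Compounds came from 5 mg/mL DMSO stocks, 2-fold serially diluted, at final 50 to 0.1 μg/mL. Growth ran 24 h at 30 °C with OD600 read-out. MIC was the lowest concentration giving <5% of maximum OD600. Assays were run in duplicate, with dynemicin A as positive control.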

Bacillus subtilis = assay: Antibacterial activity against Bacillus subtilis 3610 after 24 hrs; assay type: functional; conditions: subsp. subtilis str. NCIB 3610, 24 h; in short: as §1
Candida albicans = assay: Antifungal activity against Candida albicans after 24 hrs; assay type: functional; in short: as §1
Saccharomyces cerevisiae = assay: Antifungal activity against Saccharomyces cerevisiae after 24 hrs; assay type: functional; in short: as §1

Row | Compound | IC50 (Plasmodium berghei) | MIC (Escherichia coli) | MIC (Bacillus subtilis) | MIC (Candida albicans) | MIC (Saccharomyces cerevisiae) | IC50 (HepG2)
1 | COC1=C(C(=O)O)[C@H](C)[C@@]23O[C@]24c2cc(O)c5c(c2N[C@H]3C#C/C=C\C#C[C@H]14)C(=O)c1c(O)ccc(O)c1C5=O [DYNEMICIN A] | – | 0.313 µg/mL (≈ 0.582 µM) | 0.00016 µg/mL (≈ 0.000298 µM) | 0.156 µg/mL (≈ 0.29 µM) | 0.156 µg/mL (≈ 0.29 µM) | –
2 | COc1cccc2c1C(=O)c1ccc3cc(C)cc(O[C@@H]4O[C@H](C(=O)O)[C@@H](O)[C@H](O)[C@H]4O)c3c1C2=O [PSEUDONOCARDONE B] | 50 µM | > 50 µg/mL | > 50 µg/mL | > 50 µg/mL | > 50 µg/mL | > 100 µM
3 | COc1cccc2c1C(=O)c1ccc3cc(C)c(O[C@@H]4O[C@H](C(=O)O)[C@@H](O)[C@H](O)[C@H]4O)c(O)c3c1C2=O [PSEUDONOCARDONE C] | > 100 µM | > 50 µg/mL | > 50 µg/mL | > 50 µg/mL | > 50 µg/mL | > 100 µM

Now from value to compound, other results behind:

Row | IC50 (Plasmodium berghei) | MIC (Escherichia coli) | MIC (Bacillus subtilis) | MIC (Candida albicans) | MIC (Saccharomyces cerevisiae) | Compound | IC50 (HepG2)
4 | 18.5 µM | > 50 µg/mL | 25 µg/mL (≈ 74.3 µM) | > 50 µg/mL | > 50 µg/mL | COc1cccc2c1C(=O)c1ccc3c(c1C2=O)C(=O)C[C@](C)(O)C3 | > 100 µM
5 | 3 µM | > 50 µg/mL | 3.13 µg/mL (≈ 9.83 µM) | > 50 µg/mL | > 50 µg/mL | COc1cccc2c1C(=O)c1ccc3cc(C)cc(O)c3c1C2=O | 36.1 µM
6 | 38 µM | > 50 µg/mL | > 50 µg/mL | > 50 µg/mL | > 50 µg/mL | COc1cccc2c1C(=O)c1ccc3cc(C)cc(O[C@@H]4O[C@H](C(=O)O)[C@@H](O)[C@H](O)[C@H]4O)c3c1C2O (relative stereo) | > 100 µM
